{"source": "ChEMBL document CHEMBL2331364", "about": "“A synthetic dolastatin 10 analogue suppresses microtubule dynamics, inhibits cell proliferation, and induces apoptotic cell death” (J Med Chem, 2013)", "key": {"HeLa [1]": {"tested_on": "HeLa", "assay": "Inhibition of microtubule-kinetochore tension in human HeLa cells assessed as BubR1 accumulation at kinetochoric region at 15 to 45 nM after 24 hrs by Hoechst 33258 dye-based Hec1 staining assay", "type": "cell-based"}, "Homo sapiens [2]": {"organism": "Homo sapiens", "assay": "Inhibition of microtubule (unknown origin) assembly at 5 uM incubated for 15 mins prior to GTP addition measured for 30 mins by 90 degree light scattering-based fluorescence spectrophotometric method", "outline": "(§1)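 MAP-rich tubulin (1 mg/mL) was preincubated with 1, 3, 5 or 10 μM in PEM buffer (25 mM Pipes pH 6.8, 3 mM MgCl2, 1 mM EGTA) for 15 min on ice. GTP (1 mM) was then added and assembly monitored by 90° light scattering at 400 nm for 30 min at 37 °C.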"}, "HeLa [3]": {"tested_on": "HeLa", "assay": "Cell cycle arrest in human HeLa cells assessed as accumulation at G2/M phase at 30 nM after 24 hrs by propidium iodide staining-based flow cytometry (reference value: 4%)", "type": "functional"}, "HeLa [4]": {"tested_on": "HeLa", "assay": "Inhibition of mitosis in human HeLa cells assessed as mitotic index ratio at 30 nM after 48 hrs by Hoechst 33258 DNA staining assay (reference value: 3)", "type": "functional", "outline": "(§2)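 HeLa cells were treated with vehicle or 7, 15 or 30 nM compound for 24 or 48 h. DNA was stained with Hoechst 33258, and mitotic cells were counted by fluorescence microscopy to give the mitotic index, compared against vehicle-treated cells.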"}, "HeLa [5]": {"tested_on": "HeLa", "assay": "Induction of apoptosis in human HeLa cells assessed as procaspase-3 activation at 30 nM after 24 hrs by Western blot analysis", "type": "functional, cell-based", "outline": "(§3)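 HeLa cells were treated with vehicle or 30 nM for 24 h and washed twice in PBS. Lysates were Western blotted with antibodies to JNK1, phospho-JNK, procaspase-3 and PARP.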"}, "MCF7 [6]": {"tested_on": "MCF7", "assay": "Inhibition of microtubule (unknown origin) dynamics in GFP-tubulin transfected human MCF7 cells assessed as microtubule catastrophe events at 15 nM by confocal laser scanning microscopy (reference value: 4 +/- 1.2 events/min)", "type": "cell-based", "outline": "(§4)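 EGFP-tubulin-transfected MCF-7 cells grown in EMEM with 10% FBS at 37 °C in 5% CO2, exposed to 15 nM compound (DMSO vehicle) or vehicle. Individual microtubules were followed by time-lapse confocal laser scanning microscopy and life-history traces were recorded. Kinetic parameters were derived from these traces, 20 microtubules per condition. Significance was tested by one-way ANOVA.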"}, "Tubulin (Capra hircus) [7]": {"tested_on": "Tubulin (Capra hircus)", "assay": "Inhibition of goat brain microtubule GTPase activity using GTP as substrate assessed as reduction of inorganic phosphate release at 5 uM incubated for 10 mins prior to substrate addition measured after 10 mins by ammonium molybdate malachite green assay relative to control"}, "HeLa [8]": {"tested_on": "HeLa", "assay": "Induction of interphase microtubule depolymerization in human HeLa cells at 30 nM after 24 hrs by Hoechst 33258 dye-based fluorescence microscopy", "type": "cell-based"}, "Tubulin (Capra hircus) [9]": {"tested_on": "Tubulin (Capra hircus)", "assay": "Inhibition of goat brain microtubule GTPase activity using GTP as substrate assessed as reduction of inorganic phosphate release at 2 uM incubated for 10 mins prior to substrate addition measured after 10 mins by ammonium molybdate malachite green assay relative to control"}, "MCF7 [10]": {"tested_on": "MCF7", "assay": "Induction of mitotic microtubule depolymerization in human MCF7 cells at 15 nM after 48 hrs by Hoechst 33258 dye-based fluorescence microscopy", "type": "cell-based"}, "HeLa [11]": {"tested_on": "HeLa", "assay": "Inhibition of microtubule-kinetochore attachment in human HeLa cells assessed as BubR1 accumulation at kinetochoric region at 15 to 45 nM after 24 hrs by Hoechst 33258 dye-based Hec1 staining assay", "type": "cell-based"}, "MCF7 [12]": {"tested_on": "MCF7", "assay": "Inhibition of microtubule (unknown origin) dynamics in GFP-tubulin transfected human MCF7 cells assessed as decrease in microtubule shortening length at 15 nM by confocal laser scanning microscopy relative to control", "type": "cell-based", "outline": "(§5)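 EGFP-tubulin transfected MCF-7 cells were treated with vehicle or 15 nM, and individual microtubules were tracked by confocal laser scanning microscopy, 20 microtubules per condition. Life-history parameters were derived as previously described. Significance was tested by one-way ANOVA.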"}, "MDA-MB-231": {"tested_on": "MDA-MB-231", "assay": "Cytotoxicity against human MDA-MB-231 cells after 24 to 48 hrs by trypan blue assay", "type": "functional, cell-based", "outline": "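Cells were seeded at 1 × 10^5 cells/mL, grown 24 h at 37 °C in 5% CO2, then given vehicle (0.1% DMSO) or 1–80 nM for a further 24 or 48 h. Attached plus floating cells were counted after trypan blue staining. Percent inhibition was plotted against concentration to give IC50. Average of three independent experiments.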"}, "HeLa [13]": {"tested_on": "HeLa", "assay": "Induction of apoptosis in human HeLa cells assessed as caspase-3 activation at 30 nM after 24 hrs by Western blot analysis", "type": "functional, cell-based", "outline": "as §3"}, "Tubulin (Homo sapiens)": {"molecular_target": "Tubulin (Homo sapiens) (UniProt P68371+Q9H4B7+P0DPH7+P68366+Q13509+Q71U36+P04350+Q3ZCM7+P07437+P68363+Q9BQE3+Q6PEY2+Q13885+Q9BVA1+Q9BUF5)", "assay": "Induction of tubulin (unknown origin) dimer aggregation at 10 uM after 20 mins by transmission electron microscopy", "type": "protein-complex assay", "outline": "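Goat brain tubulin (10 μM) was preincubated with 5 or 10 μM on ice for 20 min, then polymerized with 1 mM GTP at 37 °C in glutamate assembly buffer. Polymers were fixed in 0.5% glutaraldehyde, negatively stained with 2% uranyl acetate, and imaged by transmission EM.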"}, "MCF7 [14]": {"tested_on": "MCF7", "assay": "Inhibition of microtubule (unknown origin) dynamics in GFP-tubulin transfected human MCF7 cells assessed as decrease in microtubule growth at 15 nM by confocal laser scanning microscopy relative to control", "type": "cell-based", "outline": "as §5"}, "HeLa [15]": {"tested_on": "HeLa", "assay": "Inhibition of mitosis in human HeLa cells assessed as mitotic index ratio at 7 nM after 48 hrs by Hoechst 33258 DNA staining assay (reference value: 3)", "type": "functional", "outline": "as §2"}, "MCF7 [16]": {"tested_on": "MCF7", "assay": "Inhibition of microtubule (unknown origin) dynamics in GFP-tubulin transfected human MCF7 cells assessed as microtubule shortening time at 15 nM by confocal laser scanning microscopy (reference value: 27 +/- 8 %)", "type": "cell-based", "parameters": "scale not given: the % may be the effect or the level left", "outline": "as §4"}, "Homo sapiens [17]": {"organism": "Homo sapiens", "assay": "Inhibition of microtubule (unknown origin) assembly at 1 to 10 uM incubated for 15 mins prior to GTP addition measured for 30 mins by 90 degree light scattering-based fluorescence spectrophotometric method", "outline": "as §1"}, "HeLa [18]": {"tested_on": "HeLa", "assay": "Induction of apoptosis in human HeLa cells assessed as late apoptotic cells at 30 nM after 24 hrs by annexin V/propidium iodide staining-based FACS flow cytometry", "type": "functional, cell-based", "outline": "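HeLa cells were grown with vehicle (0.1% DMSO) or 7, 15 and 30 nM for 24 h and stained with an annexin V/propidium iodide kit. Stage was scored as annexin V-positive with weak PI (early/mid) or positive for both (late).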"}, "HeLa [19]": {"tested_on": "HeLa", "assay": "Inhibition of mitosis in human HeLa cells assessed as mitotic index ratio at 15 nM after 48 hrs by Hoechst 33258 DNA staining assay (reference value: 3)", "type": "functional", "outline": "as §2"}, "MCF7 [20]": {"tested_on": "MCF7", "assay": "Inhibition of microtubule (unknown origin) dynamics in GFP-tubulin transfected human MCF7 cells assessed as microtubule growth time at 15 nM by confocal laser scanning microscopy (reference value: 37 +/- 6 %)", "type": "cell-based", "parameters": "scale not given: the % may be the effect or the level left", "outline": "as §4"}, "HeLa [21]": {"tested_on": "HeLa", "assay": "Induction of apoptosis in human HeLa cells assessed as apoptotic cells at 35 nM after 10 hrs by annexin V-FITC/propidium iodide staining-based FACS analysis", "type": "functional", "outline": "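HeLa cells were exposed to 35 nM for 10 or 24 h, stained with annexin V and propidium iodide using a kit, and apoptotic cells were quantified by FACS. Nocodazole (700 nM) served as comparator.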"}}, "note": "Activity calls are given as the source filed them. The calls are words filed in the database; no cut-off is given here.", "data": [{"smiles": "CC[C@H](C)[C@@H]([C@@H](CC(=O)NC[C@H]1O[C@H](C(=O)NCCc2ccccc2)[C@@H](OC)[C@@H]1OC)OC)N(C)C(=O)[C@@H](NC(=O)[C@@H](NC)C(C)C)C(C)C", "values": [{"measurement": "Activity", "setting": "HeLa [1]", "value": "Active"}, {"measurement": "inhibition", "setting": "Homo sapiens [2]", "value": 48, "unit": "%"}, {"measurement": "Activity", "setting": "HeLa [3]", "value": 9, "unit": "%"}, {"measurement": "Ratio", "setting": "HeLa [4]", "value": 16}, {"measurement": "Activity", "setting": "HeLa [5]", "value": "Active"}, {"measurement": "Activity", "setting": "MCF7 [6]", "value": 3, "unit": "min⁻¹"}, {"measurement": "inhibition", "setting": "Tubulin (Capra hircus) [7]", "value": 42, "unit": "%"}, {"measurement": "Activity", "setting": "HeLa [8]", "value": "Active"}, {"measurement": "inhibition", "setting": "Tubulin (Capra hircus) [9]", "value": 17, "unit": "%"}, {"measurement": "Activity", "setting": "MCF7 [10]", "value": "Active"}, {"measurement": "Activity", "setting": "HeLa [11]", "value": "Active"}, {"measurement": "inhibition", "setting": "MCF7 [12]", "value": 44, "unit": "%"}, {"measurement": "IC50", "setting": "MDA-MB-231", "value": 13, "unit": "nM"}, {"measurement": "Activity", "setting": "HeLa [13]", "value": "Active"}, {"measurement": "Activity", "setting": "Tubulin (Homo sapiens)", "value": "Active"}, {"measurement": "inhibition", "setting": "MCF7 [14]", "value": 31, "unit": "%"}, {"measurement": "Ratio", "setting": "HeLa [15]", "value": 7.5}, {"measurement": "Activity", "setting": "MCF7 [16]", "value": 19, "unit": "%"}, {"measurement": "inhibition", "setting": "Homo sapiens [17]", "value": "Active"}, {"measurement": "Activity", "setting": "HeLa [18]", "value": "Active"}, {"measurement": "Ratio", "setting": "HeLa [19]", "value": 11}, {"measurement": "Activity", "setting": "MCF7 [20]", "value": 21, "unit": "%"}, {"measurement": "Activity", "setting": "HeLa [21]", "value": 22.4, "unit": "%"}]}]}
